Source: ChEMBL document CHEMBL1821590, “Novel dihydropyrimidines and its pyrazole derivatives: synthesis and pharmacological screening” (Eur J Med Chem, 2011)
In brackets after ≈: the same amount, converted by molar mass.

Tested on: not listed separately
Test: Antioxidant activity assessed as nitric oxide radical scavenging activity after 150 mins
Assay type: functional
Settings: not given
Procedure, shortened: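 10 mM sodium nitroprusside (4 mL), PBS pH 7.4 (1 mL) and sample or ascorbic acid in DMSO (1 mL, 12.5–100 µg/mL), incubated 150 min at 25 °C. Nitrite detected with sulphanilic acid (5 min) then naphthylethylenediamine (30 min, diffused light). Read at […]. Triplicate. % inhibition = [1 − (Vt/Vc)] × 100. IC50 derived from it.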

Compound | IC50 [µg/mL]
Cn1c(NN)nc(-c2ccccc2O)c(C#N)c1=O | 46 (≈ 179 µM)

Tested on: not listed separately
Test: Antioxidant activity assessed as hydrogen peroxide scavenging activity after 10 mins
Assay type: functional
Settings: not given
Procedure, shortened: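 H2O2 (20 mM) in PBS pH 7.4. 1 mL of sample or ascorbic acid in methanol (12.5–100 µg/mL) added to 2 mL H2O2 solution. A230 read after 10 min. % inhibition = [1 − (Vt/Vc)] × 100. Triplicate, averaged. IC50 derived from % inhibition across concentrations.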

Compound | IC50 [µg/mL]
Cn1c(NN)nc(-c2ccccc2O)c(C#N)c1=O | 30 (≈ 117 µM)

Tested on: not listed separately
Test: Antioxidant activity assessed as inhibition of lipid peroxidation using egg lecithin liposomes incubated for 1 hr
Assay type: functional
Settings: not given
Procedure, shortened: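 Egg lecithin (3 mg/mL, phosphate buffer pH 7.4) sonicated 10 min to form liposomes. Sample or ascorbic acid (12.5–100 µg/mL) added. Peroxidation induced with FeCl3 and L-ascorbic acid, 1 h at 37 °C. Stopped with HCl/TCA/TBA/BHA, boiled 15 min, centrifuged, supernatant read at 532 nm. Triplicate. % inhibition vs control. IC50 derived.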

Compound | IC50 [µg/mL]
Cn1c(NN)nc(-c2ccccc2O)c(C#N)c1=O | 34 (≈ 132 µM)

Tested on: not listed separately
Test: Antioxidant activity assessed as potassium ferricyanide ion reducing power after 20 mins
Assay type: functional
Settings: not given
Procedure, shortened: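 Oyaizu method. Samples or ascorbic acid in DMF (12.5–100 µg/mL) mixed with 0.2 M phosphate buffer pH 6.6 and 1% potassium ferricyanide, 20 min at 50 °C. 10% TCA added, centrifuged. Supernatant mixed with water and 0.1% FeCl3, read at 700 nm. % = [(Vt/Vc) − 1] × 100. IC50 derived.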

Compound | IC50 [µg/mL]
Cn1c(NN)nc(-c2ccccc2O)c(C#N)c1=O | 38 (≈ 148 µM)

Tested on: not listed separately
Test: Antiinflammatory activity assessed as inhibition of albumin denaturation at 100 ug/ml by UV-visible spectrophotometry
Assay type: functional
Settings: not given
Procedure, shortened: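 Compounds dissolved in minimal DMF, diluted in PBS pH 7.4 (final DMF <2.5%). 1 mL test solution (100 µg/mL) plus 1 mL 1% albumin in PBS, 15 min at 27 ± 1 °C, then heated 10 min at 60 ± 1 °C. After cooling, turbidity read at 660 nm. % inhibition = [(Vt/Vc) − 1] × 100 against a no-drug control. Triplicate, averaged. Diclofenac standard.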

Compound | inhibition [%]
Cn1c(NN)nc(-c2ccccc2O)c(C#N)c1=O | 34.4

Tested on: Metaphire posthuma
Test: Anthelmintic activity against Pheretima posthuma assessed as time taken for complete parasite paralysis at 0.1% w/v
Assay type: functional
Settings: not given
Procedure, shortened: (§1)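 Earthworms (Pheretima posthuma) exposed to test solutions at 0.1, 0.2 and 0.5% w/v; time in minutes to complete paralysis (worms motionless) recorded. Albendazole as standard. Mean of three determinations ± S.D.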

Compound | Time [min]
Cn1c(NN)nc(-c2ccccc2O)c(C#N)c1=O | 35.42

Tested on: Metaphire posthuma
Test: Anthelmintic activity against Pheretima posthuma assessed as time taken for complete parasite paralysis at 0.2% w/v
Assay type: functional
Settings: not given
Procedure, shortened: as §1

Compound | Time [min]
Cn1c(NN)nc(-c2ccccc2O)c(C#N)c1=O | 33.85

Tested on: Metaphire posthuma
Test: Anthelmintic activity against Pheretima posthuma assessed as time taken for complete parasite paralysis at 0.5% w/v
Assay type: functional
Settings: not given
Procedure, shortened: as §1

Compound | Time [min]
Cn1c(NN)nc(-c2ccccc2O)c(C#N)c1=O | 30.13

Tested on: Metaphire posthuma
Test: Anthelmintic activity against Pheretima posthuma assessed as time taken for parasite death at 0.1% w/v
Assay type: functional
Settings: not given
Procedure, shortened: (§2)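 Earthworms (Pheretima posthuma, spelled Perituma posthuma in text) exposed to test compounds at 0.1, 0.2 and 0.5% w/v. Albendazole served as standard, with an untreated control. Paralysis was recorded as the time until worms became motionless, then time to death was recorded, in minutes. Each value is the mean of three determinations with S.D.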

Compound | Time [min]
Cn1c(NN)nc(-c2ccccc2O)c(C#N)c1=O | 50.13

Tested on: Metaphire posthuma
Test: Anthelmintic activity against Pheretima posthuma assessed as time taken for parasite death at 0.2% w/v
Assay type: functional
Settings: not given
Procedure, shortened: as §2

Compound | Time [min]
Cn1c(NN)nc(-c2ccccc2O)c(C#N)c1=O | 37.1

Tested on: Metaphire posthuma
Test: Anthelmintic activity against Pheretima posthuma assessed as time taken for parasite death at 0.5% w/v
Assay type: functional
Settings: not given
Procedure, shortened: as §2

Compound | Time [min]
Cn1c(NN)nc(-c2ccccc2O)c(C#N)c1=O | 44.1

Tested on: Escherichia coli
Test: Antimicrobial activity against Escherichia coli at 25 ug/ml by agar plate diffusion technique
Assay type: functional
Settings: read-out: IZ
Procedure, shortened: (§3)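 Agar plate diffusion against E. coli, P. aeruginosa, S. aureus and B. subtilis, with compounds at 25, 50 and 100 µg/mL. Streptomycin as standard.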

Compound | zone of inhibition at 25 µg/mL [mm]
Cn1c(NN)nc(-c2ccccc2O)c(C#N)c1=O | 8.39

Tested on: Escherichia coli
Test: Antimicrobial activity against Escherichia coli at 50 ug/ml by agar plate diffusion technique
Assay type: functional
Settings: read-out: IZ
Procedure, shortened: as §3

Compound | zone of inhibition at 50 µg/mL [mm]
Cn1c(NN)nc(-c2ccccc2O)c(C#N)c1=O | 9.58

Tested on: Escherichia coli
Test: Antimicrobial activity against Escherichia coli at 100 ug/ml by agar plate diffusion technique
Assay type: functional
Settings: read-out: IZ
Procedure, shortened: as §3

Compound | zone of inhibition at 100 µg/mL [mm]
Cn1c(NN)nc(-c2ccccc2O)c(C#N)c1=O | 11.2

Tested on: Pseudomonas aeruginosa
Test: Antimicrobial activity against Pseudomonas aeruginosa at 25 ug/ml by agar plate diffusion technique
Assay type: functional
Settings: read-out: IZ
Procedure, shortened: as §3

Compound | zone of inhibition at 25 µg/mL [mm]
Cn1c(NN)nc(-c2ccccc2O)c(C#N)c1=O | 7.27

Tested on: Pseudomonas aeruginosa
Test: Antimicrobial activity against Pseudomonas aeruginosa at 50 ug/ml by agar plate diffusion technique
Assay type: functional
Settings: read-out: IZ
Procedure, shortened: as §3

Compound | zone of inhibition at 50 µg/mL [mm]
Cn1c(NN)nc(-c2ccccc2O)c(C#N)c1=O | 9.17

Tested on: Pseudomonas aeruginosa
Test: Antimicrobial activity against Pseudomonas aeruginosa at 100 ug/ml by agar plate diffusion technique
Assay type: functional
Settings: read-out: IZ
Procedure, shortened: as §3

Compound | zone of inhibition at 100 µg/mL [mm]
Cn1c(NN)nc(-c2ccccc2O)c(C#N)c1=O | 13

Tested on: Bacillus subtilis
Test: Antimicrobial activity against Bacillus subtilis at 25 ug/ml by agar plate diffusion technique
Assay type: functional
Settings: read-out: IZ
Procedure, shortened: as §3

Compound | zone of inhibition at 25 µg/mL [mm]
Cn1c(NN)nc(-c2ccccc2O)c(C#N)c1=O | 9.81

Tested on: Bacillus subtilis
Test: Antimicrobial activity against Bacillus subtilis at 50 ug/ml by agar plate diffusion technique
Assay type: functional
Settings: read-out: IZ
Procedure, shortened: as §3

Compound | zone of inhibition at 50 µg/mL [mm]
Cn1c(NN)nc(-c2ccccc2O)c(C#N)c1=O | 13.8

Tested on: Bacillus subtilis
Test: Antimicrobial activity against Bacillus subtilis at 100 ug/ml by agar plate diffusion technique
Assay type: functional
Settings: read-out: IZ
Procedure, shortened: as §3

Compound | zone of inhibition at 100 µg/mL [mm]
Cn1c(NN)nc(-c2ccccc2O)c(C#N)c1=O | 22.2

Tested on: Staphylococcus aureus
Test: Antimicrobial activity against Staphylococcus aureus at 25 ug/ml by agar plate diffusion technique
Assay type: functional
Settings: read-out: IZ
Procedure, shortened: as §3

Compound | zone of inhibition at 25 µg/mL [mm]
Cn1c(NN)nc(-c2ccccc2O)c(C#N)c1=O | 10.6

Tested on: Staphylococcus aureus
Test: Antimicrobial activity against Staphylococcus aureus at 50 ug/ml by agar plate diffusion technique
Assay type: functional
Settings: read-out: IZ
Procedure, shortened: as §3

Compound | zone of inhibition at 50 µg/mL [mm]
Cn1c(NN)nc(-c2ccccc2O)c(C#N)c1=O | 12.2

Tested on: Staphylococcus aureus
Test: Antimicrobial activity against Staphylococcus aureus at 100 ug/ml by agar plate diffusion technique
Assay type: functional
Settings: read-out: IZ
Procedure, shortened: as §3

Compound | zone of inhibition at 100 µg/mL [mm]
Cn1c(NN)nc(-c2ccccc2O)c(C#N)c1=O | 17.7

Tested on: Candida albicans
Test: Antimicrobial activity against Candida albicans at 25 ug/ml by paper disc method
Assay type: functional
Settings: read-out: IZ
Procedure, shortened: (§4)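 Paper disc method against A. niger and C. albicans, with compounds at 25, 50 and 100 µg/mL. Amphotericin-B as standard.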

Compound | zone of inhibition at 25 µg/mL [mm]
Cn1c(NN)nc(-c2ccccc2O)c(C#N)c1=O | 9.62

Tested on: Candida albicans
Test: Antimicrobial activity against Candida albicans at 50 ug/ml by paper disc method
Assay type: functional
Settings: read-out: IZ
Procedure, shortened: as §4

Compound | zone of inhibition at 50 µg/mL [mm]
Cn1c(NN)nc(-c2ccccc2O)c(C#N)c1=O | 12.5

Tested on: Candida albicans
Test: Antimicrobial activity against Candida albicans at 100 ug/ml by paper disc method
Assay type: functional
Settings: read-out: IZ
Procedure, shortened: as §4

Compound | zone of inhibition at 100 µg/mL [mm]
Cn1c(NN)nc(-c2ccccc2O)c(C#N)c1=O | 17.7

Tested on: Aspergillus niger
Test: Antimicrobial activity against Aspergillus niger at 25 ug/ml by paper disc method
Assay type: functional
Settings: read-out: IZ
Procedure, shortened: as §4

Compound | zone of inhibition at 25 µg/mL [mm]
Cn1c(NN)nc(-c2ccccc2O)c(C#N)c1=O | 8.24

Tested on: Aspergillus niger
Test: Antimicrobial activity against Aspergillus niger at 50 ug/ml by paper disc method
Assay type: functional
Settings: read-out: IZ
Procedure, shortened: as §4

Compound | zone of inhibition at 50 µg/mL [mm]
Cn1c(NN)nc(-c2ccccc2O)c(C#N)c1=O | 10.6

Tested on: Aspergillus niger
Test: Antimicrobial activity against Aspergillus niger at 100 ug/ml by paper disc method
Assay type: functional
Settings: read-out: IZ
Procedure, shortened: as §4

Compound | zone of inhibition at 100 µg/mL [mm]
Cn1c(NN)nc(-c2ccccc2O)c(C#N)c1=O | 16.5
